High-throughput results deposited in PubChem BioAssay by Sanford-Burnham Center for Chemical Genomics.
TIM10 inh = TIM10 yeast growth inhibition; S. cerevisiae TIM10 strain growth, BacTiter-Glo luminescence, 24 h; inhibition, % at 10 µM; 330,000 compounds, 1.4% hits; AID 463195;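 active = inhibition of 40% or more at the single tested concentration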;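 note: wild-type TIM10 isogenic control strain grown at permissive 25 °C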
tim10-1 inh = inhibits growth of tim10-1 mutant yeast. S. cerevisiae tim10-1 ts strain growth, BacTiter-Glo, 24 h. inhibition, % at 20 µM. 330,000 compounds, 2.2% hits;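 active = inhibition of at least 40%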;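 note: mutant grown at 25 °C; 0% = DMSO wells with yeast and 100% = wells holding no yeast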
tim23-1 inh = tim23-1 yeast growth inhibition | S. cerevisiae tim23-1 growth, BacTiter-Glo luminescence, 24 h | inhibition, % at 20 µM | 330,000 compounds, 1.3% hits;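 active = growth inhibition of the mutant yeast at or above 50%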;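 note: temperature-sensitive mutant grown at 25 °C; plate controls were DMSO-treated mutant yeast for no effect and medium wells lacking yeast for full effect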
UPR CHOP act = activators of apoptotic arm of unfolded protein response (CHOP). CHO-CHOP luciferase reporter, UPR activation, luminescence; percent of tunicamycin response over DMSO baseline. activation, % at 10 µM. 330,000 compounds, 0.34% hits;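 active = at 10 µM dose, activation of 40% or more, normalized to positive control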;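 note: 100% = tunicamycin at 10 µg/mL and 0% = DMSO alone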
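Evaluation: % reporter activation, DMSO baseline versus tunicamycin full activation; System: CHO-CHOP luciferase reporter cell line; Input: 500 cells/well; Incubation: 6 h compound treatment, 37 °C; Measured by: Steady-Glo luciferase luminescence; Dosing: one dose, 10 µM in 0.5% DMSO; Buffer or medium: F12 medium, 10% FBS; Benchmarks: positive tunicamycin 10 µg/mL, negative DMSO alone.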
UPR XBP1 act = activators of adaptive arm of unfolded protein response (XBP1). CHO-XBP1 luciferase reporter, IRE1-XBP1 UPR activation, luminescence; percent of tunicamycin response, DMSO as zero. activation, % at 20 µM. 330,000 compounds, 0.33% hits;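 active = versus positive control, 20 µM dose yields 30% or more activation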;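 note: 100% = tunicamycin at 10 µg/mL and 0% = DMSO only wells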
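Material: CHO-XBP1 cells stably carrying IRE1-XBP1-driven luciferase reporter | Medium: F12 with 10% serum | Compound dosing: 20 µM single concentration, DMSO 1% | Incubation: Overnight seeding at 37 °C, 6 h compound treatment at 37 °C | Detection: Steady-Glo luminescence read | Read-out basis: % activation of reporter signal versus tunicamycin and DMSO controls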
tim10-1 confirm = confirmation of tim10-1 mutant yeast growth inhibitors; shares compounds with tim10-1 inh; S. cerevisiae tim10-1 ts strain growth, BacTiter-Glo, 24 h; inhibition, % at 20 µM; 7,400 compounds, 56% hits; AID 463213;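 active = inhibition of yeast growth at or above a set limit in either of two repeat tests at 20 µM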;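 note: tim10-1 mutant grown at permissive 25 °C to find synthetic lethal compounds; 0% = DMSO yeast wells and 100% = medium wells without yeast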
Starred values were filed as active, the others as inactive; x = no result given. Compounds with a hit are over-represented: about 3.9% of the library has one in this group of screens.

SMILES | TIM10 inh | tim10-1 inh | tim23-1 inh | UPR CHOP act | UPR XBP1 act | tim10-1 confirm
O=C(NNC(=O)C1COc2ccccc2O1)c1ccccc1O (stereo not drawn) | 1 | 8 | 16 | 0 | -1 | x
CC(=O)c1cccc(NC(=O)c2sc3nc4n(c(=O)c3c2C)CCCC4)c1 | 19 | 52* | 18 | 3 | 0 | 28*
COc1ccc(NCc2nnc(SCC(=O)NCc3ccccc3)n2-c2ccccc2OC)cc1 | -5 | 18 | 12 | -2 | 4 | x
COc1ccccc1N1CCN(S(=O)(=O)c2ccc3nc(-c4ccccc4)[nH]c3c2)CC1 | 31 | 42* | 37 | 3 | -3 | 27
N/C(=N\OC(=O)c1cc(Cl)ccc1Cl)c1cccnc1 | 21 | 41* | -5 | 16 | 3 | 25
O=C(NCc1ccco1)c1cccn2c(=O)c3sccc3nc12 | 21 | 40* | 16 | -1 | 1 | 19
COc1cccc(NC(=O)c2cccc(C)c2[N+](=O)[O-])c1 | 9 | 30 | 25 | 5 | -1 | x
COc1cc(C(=O)O/N=C(\N)Cc2ccc([N+](=O)[O-])cc2)cc(OC)c1OC | 25 | 63* | 22 | 1 | 4 | 53*
Cc1onc(-c2ccccc2)c1C(=O)NCCc1ccc(Cl)cc1 | 5 | -6 | 6 | -3 | -4 | x
N#CC1(Nc2cccc(Br)c2)C(=O)Nc2ccccc21 (stereo not drawn) | 39 | 42* | 37 | -1 | -4 | 38*
O=S(=O)(c1ccc(F)c(F)c1)N1CCN(Cc2ccc3c(c2)OCO3)CC1 | 13 | 20 | 16 | -3 | 0 | x
COc1ccccc1NC(=S)N1CCN(c2nc(-c3ccccc3)cs2)CC1 | 18 | 47* | 25 | -2 | -1 | 29
CC(NC(=O)c1ccc(F)cc1)c1nc2ccccc2n1Cc1ccccc1F (stereo not drawn) | 8 | 42* | 27 | 0 | -2 | 29*
CC(C)CN1CCN(C(=O)CCc2nnc(Cc3c[nH]c4ccccc34)o2)[C@@H](C)C1=O | -2 | 10 | -11 | 0 | 1 | x
COc1cccc2sc3ccc(C#CC4(O)CCCCC4)cc3c(=O)c12 | 25 | 41* | 50 | 3 | 8 | 21
Cc1ccccc1Nc1nc(-c2cccnc2)nc2ccccc12 | -13 | 43* | 45 | 0 | 5 | 19
CCc1nc(N2CCCC(C)C2)c2oc3ccccc3c2n1 (stereo not drawn) | 11 | 40 | 42 | -2 | 0 | x
COC(=O)c1cc(NC(=S)NC(=O)c2ccccc2)ccc1N1CCOCC1 | 13 | 31 | 28 | 1 | -1 | x
CCOC(=O)CN1C(c2ccc(O)cc2)Nc2ccc(Br)cc2C1c1ccccc1 (stereo not drawn) | 32 | 46* | 44 | 3 | -1 | 18
O=C1S/C(=C/c2ccc(N3CCOCC3)o2)C(=O)N1Cc1c(F)cccc1Cl | 24 | 59* | 29 | 5 | 1 | 58*
CCCCC(CC(O)COCC(C)C)C(=O)NN (stereo not drawn) | -4 | 14 | 4 | 1 | -2 | x
Clc1ccccc1-c1nnc2sc(-c3ccc4c(c3)OCO4)nn12 | 12 | 16 | 23 | 2 | 3 | x
CN(C(=O)COC(=O)c1ccc2ccccc2n1)C1CCCCC1 | 6 | 11 | 13 | -1 | 1 | x
O=C(C[C@H]1C/C=C\CC[C@H](Cc2ccc(F)cc2)C(=O)OC[C@@H]2CCCN2C1=O)N[C@H](CO)Cc1ccccc1 | -2 | -5 | -8 | -2 | -1 | x
COc1ccc(C(=O)c2ccccc2O)c(O)c1 | 3 | 18 | 34 | 0 | -5 | x
SMILES | TIM10 inh | tim10-1 inh | tim23-1 inh | UPR CHOP act | UPR XBP1 act | tim10-1 confirm
CNC(=O)c1c(NC(=O)c2ccco2)sc2c1CCC2 | 18 | 41* | 45 | 1 | 0 | 17
Cc1ccccc1Cn1cc(NC(=O)c2cc3nc(-c4ccco4)cc(C(F)(F)F)n3n2)cn1 | 6 | 8 | 7 | -1 | -3 | x
COc1cc(/C=N/O)ccc1Oc1ccc([N+](=O)[O-])cc1[N+](=O)[O-] | 25 | 44* | 35 | -2 | -1 | 38*
CC(Sc1nnc(NC2CC2)s1)C(=O)Nc1ccc(N2CCOCC2)cc1 (stereo not drawn) | -7 | 0 | -15 | 0 | 3 | x
COC1=CC(=O)C(O)=C(CCCCCCC/C=C/CCCCCCCC2=C(O)C(=O)C=C(OC)C2=O)C1=O | -2 | 43* | 43 | 2 | -2 | 38*
COc1ccc(CSCC(=O)Nc2ccc(S(=O)(=O)N3CCCCCC3)cc2)cc1 | 24 | 42* | 39 | -2 | -1 | 29
CC(C)(C)c1cc(OC(=O)c2ccncc2)ccc1O | 35 | 22 | 15 | -1 | 0 | x
N/C(=N\OC(=O)Cc1ccccc1)c1cccnc1 | 6 | 4 | 7 | 2 | 0 | x
CCn1c(NC(=O)/C=C/c2ccc(F)cc2)nc2ccccc21 | 4 | 13 | 49 | 1 | 3 | x
CCc1cccc(NS(=O)(=O)c2c(C)nc3sc(CC)nn3c2=O)c1 | 11 | 27 | 26 | 0 | -3 | x
CCCn1c(-c2cccs2)nc2ccccc21 | 15 | 41* | 38 | 0 | -1 | 0
O=C(ON=C1CCN(S(=O)(=O)c2ccccc2)CC1)c1ccc(F)cc1 | 37 | 52* | 46 | -2 | 0 | 54*
Cc1occc1C(=O)N/N=C/C=C\c1ccccc1[N+](=O)[O-] | 3 | 6 | 9 | 2 | -1 | x
CCOC(=O)c1oc2nc(CC(C)C)c3c(c2c1N)CCC3 | 38 | 40* | 46 | 1 | 1 | 18
CC1CC2=C(NC(=S)NC2c2ccc(F)cc2)/C(=C/c2ccc(F)cc2)C1 (stereo not drawn) | 29 | 46* | 37 | -1 | -2 | 28
NC(=O)N/N=C/c1ccc([N+](=O)[O-])o1 | 0 | 4 | 11 | -2 | -3 | x
COc1ccc(OC)c(-c2cc(C3CCN(C(=O)OC(C)(C)C)CC3)[nH]n2)c1 | 9 | 40 | 19 | 3 | -1 | 6
Cc1ccc(C(C)C)c(OCC(=O)Nn2c(C)nc3ccccc3c2=O)c1 | 23 | 47* | 49 | -2 | -2 | 28
COc1ccc(/C=C2\SC(c3ccc(C)cc3)=NC2=O)cc1OC | 4 | 18 | 8 | -1 | 4 | x
Cc1sc(NC(=O)c2cc(-c3ccccc3)nc3ccccc23)c(C(N)=O)c1C | 22 | 41* | 34 | 7 | 2 | 17
Clc1ccc(Cl)c(-c2nn3c(COc4ccccc4)nnc3s2)c1 | 2 | 36 | 6 | -1 | 0 | x
O=c1oc2ccccc2cc1NCc1ccccc1O | 11 | 41* | 38 | 1 | 4 | 7
